# Screening data: PubChem BioAssay, several laboratories
# Most compounds without a hit are left out; they make up all but 2.9% or so of the library.
# NALP1 inh = NALP1 inhibition; S. cerevisiae NALP1/ASC/caspase-1 growth, X-gal OD620, 72 h; inhibition, % at 10 µM; AID 2071; 280,000 compounds, 0.61% hits; in the data active means inhibition mostly above about 24%, no sharp cut-off; inactive means mostly below about 32%
# SUMO HTRF inh = SUMOylation inhibition; HTRF SUMOylation assay, SAE1/SAE2 + UBC9, in vitro; P63279; 290,000 compounds, 0.36% hits; inhibition, % at 35 µM; in the data active means inhibition above about 50%, passing the limit was not always enough
# Target sequence (P63279 whole entry, looked up): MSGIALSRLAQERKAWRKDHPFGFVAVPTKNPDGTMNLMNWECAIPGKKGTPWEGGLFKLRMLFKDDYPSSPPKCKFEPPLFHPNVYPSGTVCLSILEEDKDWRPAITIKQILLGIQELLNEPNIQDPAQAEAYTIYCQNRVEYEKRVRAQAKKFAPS
# VIM-2 inh = blocks Pseudomonas aeruginosa VIM-2 metallo-beta-lactamase; purified VIM-2, nitrocefin hydrolysis, epi-absorbance fluorescence; inhibition, % at 5.6 µM; 290,000 compounds, 0.89% hits;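 active means inhibition above the mean of all tested compounds plus 3 SD, cutoff set per screening run, cut at about 7.5% in these data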;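 further: red hydrolysis product quenches plate fluorescence so inhibitors raise well fluorescence; 0% = enzyme with DMSO and 100% = DMSO without enzyme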
# SUMO Mot1 rescue = inhibitors of SUMOylation pathway: yeast Mot1-301 growth rescue; 320,000 compounds, 1% hits; S. cerevisiae Mot1-301 growth rescue, ATP luminescence, 38.5C; percent above DMSO median, 100 means doubled; growth rescue, % at 18.8 µM;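 active means every valid replicate shows activation above 250% relative to neutral control wells; inactive means the rest, any valid replicate at or below 250%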;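 further: OY570 slx delta 5 strain wells were the positive control but not used for scaling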
# IMP-1 inh = blocks Pseudomonas aeruginosa IMP-1 metallo-beta-lactamase. purified IMP-1, nitrocefin hydrolysis, epi-absorbance fluorescence. inhibition, % at 5.6 µM. 290,000 compounds, 0.45% hits. AID 1556;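 active means inhibition above the mean plus 3 SD of all compounds in the same screening run, cut at about 4.5% in these data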;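 further: 0% = IMP-1 with DMSO and 100% = DMSO wells lacking enzyme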
#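 Assay system: purified IMP-1; Quantity: IMP-1 0.2 nM before substrate addition; Medium: HEPES buffer pH 7.1 with ZnSO4 and Brij 35; Incubation: 15 min enzyme–compound preincubation, then 25 min nitrocefin reaction, 25 °C; Signal: fluorescence quenching readout, ex 480/em 530 nm; Controls: DMSO with and without IMP-1; Repeats: singlicate testing.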
# FID counter = fluorescent intercalator displacement, NS3 helicase counter-screen | 290,000 compounds, 0.17% hits | DNA fluorescent intercalator displacement, fluorescence | inhibition, % at 7.9 µM | AID 1845; in the data active means inhibition above about 37%;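 further: 0% = vehicle and 100% = reference compound; higher means more ethidium bromide displaced from hairpin DNA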
# An asterisk follows results filed as active; ? = inconclusive; . = no result given.
SMILES,NALP1 inh,SUMO HTRF inh,VIM-2 inh,SUMO Mot1 rescue,IMP-1 inh,FID counter
CCOC(=O)C1=C(C)N=c2s/c(=C/c3cccc([N+](=O)[O-])c3O)c(=O)n2C1c1ccccc1 (stereo not drawn),-11,22,8.1*,4,-6,-14
O=C1CSC(=S)N1/N=C/c1ccc(C(F)(F)F)cc1,-5,2,-3,6,3,-10
COc1ccc(CNC(=O)NC(C)(C)c2cccc(C(C)(C)NC(=O)NCc3ccc(OC)cc3)c2)cc1,23,4,-1,4,-6,-14
CN(C)CCCN(C(=O)CCOc1ccccc1)c1nc2c(F)cccc2s1,52*,13,-2,.,-2,7
CCCCCCCCCCOC(=O)Cn1c(COc2ccc(Cl)cc2)[n+](C)c2ccccc21,61*,8,-1,-58,-4,15
COC(=O)c1ccccc1NC(=O)CSc1nc(N)cc(N)n1,32*,-4,-4,-3,-4,-3
COc1cc(/C=N/NC(=O)c2ccc(F)cc2)ccc1OC(=O)c1ccco1,-14,-8,-4,-10,-2,-16
O=C1CCn2nc(-c3ccc(Cl)cc3)cc2N1,23,5,-3,605*,-1,-1
O=S(=O)(NC1CCN(S(=O)(=O)c2ccc3c(c2)OCCO3)C1)c1c(F)cccc1F (stereo not drawn),.,.,.,16,.,.
COC(C)c1oc2c(C)c3oc(=O)cc(C)c3cc2c1C (stereo not drawn),.,.,.,17,.,.
O=C(CN1CCN(Cc2ccc(F)cc2Cl)C1=O)NCCc1ccccc1,-15,2,1,-3,-4,-25
OC1(c2ccc3c(c2)OCO3)CCN(Cc2ccccn2)CC1,30*,-4,-2,-9,-2,3
CCOP(=O)(OCC)/C(=C/N1CCCCC1)NC(=O)c1ccccc1,34*,19,-1,-8,-5,-2
CC(C)OP(=O)(OC(C)C)C(Nc1ccccc1)c1ccc2c(c1)OCO2 (stereo not drawn),12,2,-1,6,-2,-22
COc1ccc(-c2cc(=O)oc3cc(OC(=O)C4CCCCC4)c(Cl)cc23)cc1,12,42,1,111,-2,-10
NCCNC(=O)Cn1c(=O)c2c3c(sc2n(Cc2ccccc2)c1=O)CCCC3,-8,16,8.2*,-14,-1,2
Cc1cc2cc(C(c3nnnn3C(C)(C)C)N(Cc3ccco3)CC3CCCO3)c(=O)[nH]c2cc1C (stereo not drawn),5,20,-6,10,-3,-16
CC1CCCCC1NC(=O)C1CCC(CNS(=O)(=O)c2ccc(F)cc2)CC1 (stereo not drawn),0,7,2,295*,-3,-27
CC1CCN(C(=O)COC(=O)c2cccc(S(=O)(=O)N(C)c3ccccc3)c2)CC1,.,.,.,1,.,.
COc1ccccc1N1CCN(C(=O)CCN2C(=O)c3cccc4cccc(c34)C2=O)CC1,45*,16,-2,6,-2,1
CCOC(=O)N1CCN(CC(O)COc2ccccc2C(C)C)CC1 (stereo not drawn),15,-14,1,13,-2,-7
CSc1ccccc1NC(=O)c1cc(-c2cccnc2)nc2ccc(Br)cc12,10,37,-1,58,6.3*,-2
COC(=O)c1cc(NC(=O)c2cccc([N+](=O)[O-])c2C)ccc1Cl,19,-3,-3,5,-2,-1
COc1ccc(NC(=O)CC2Nc3cccc4cccc(c34)NC2=O)cc1 (stereo not drawn),1,?,1,.,-2,-40
CCC(C)(C)c1ccc(OCCCC[n+]2cccc(C)c2)c(C(C)(C)CC)c1,33*,12,-3,.,-4,21
SMILES,NALP1 inh,SUMO HTRF inh,VIM-2 inh,SUMO Mot1 rescue,IMP-1 inh,FID counter
CCOC(=O)C1CCCN(C(=O)C2CCC(CNS(=O)(=O)c3ccc(NC(C)=O)cc3)CC2)C1 (stereo not drawn),-12,22,-2,282*,-5,-30
CCOC(=O)c1cc(-c2ccc(Cl)s2)[nH]n1,44*,1,0,-1,-2,-10
Cc1cc(Cl)c2oc(C(=O)N(C)CCc3cnn(C)c3)c(C)c2c1,-4,2,-2,-7,-3,-41
COc1ccc([C@@H]2[C@@H]3C(=O)N(C(C)(C)C)C(=O)[C@@H]3[C@]3(C)C(=O)N(c4cccc(C)c4)C(=O)N23)cc1,-3,7,0,280*,-1,-33
CCN(CC)S(=O)(=O)c1ccc(O)c(C(=O)OCC(=O)NC23CC4CC(CC(C4)C2)C3)c1,.,.,.,-14,.,.
CN1CCN(c2oc(COc3ccc(-c4ccccc4)cc3)nc2C#N)CC1,33,-7,5,563*,2,20
COc1ccc(-n2nc([N+](=O)[O-])c(=NC3CCN(Cc4ccccc4)CC3)n2O)cc1,18,8,-2,347,9.4*,11
OCCCc1nc2n(n1)C(c1cccs1)C=C(c1ccccc1)N2 (stereo not drawn),-7,32,8.4*,143,-1,-19
COc1cc(CNCc2ccncc2)cc(OC)c1OC,15,-2,1,11,6.1*,12
CCOc1ccc2nc(NC(=O)c3ccc(OCC4CCCO4)cc3)sc2c1 (stereo not drawn),36,-4,-4,4,-4,-8
CC(=O)Nc1cccc(NC(=O)CCc2ccccc2)c1,-5,4,-5,-10,-1,-2
CCc1nn(CC(=O)NCCCN2CCOCC2)c(=O)c2cc3sccc3n12,10,-3,4,2,-1,1
CC(=O)N1CCN(c2ccc(S(=O)(=O)NCCN(C(C)C)C(C)C)cc2[N+](=O)[O-])CC1,12,6,-1,8,-3,10
Nc1c(C(=O)NCc2ccco2)c2nc3ccccc3nc2n1CCc1ccccc1,12,99*,-2,.,-2,-11
O=C1N/C(=N/N=C/c2ccc(O)cc2)SC1Cc1ccccc1 (stereo not drawn),5,16,-3,-6,-2,-5
COC(=O)c1cc(C(=O)Nc2nnc(CC(C)C)s2)cc([N+](=O)[O-])c1,25,-8,-2,-10,-2,1
CCc1nn(CC(=O)NCCC(C)C)c(=O)c2cc3c(OC)cccc3n12,13,2,3,-14,4,-15
COc1ccc(Cn2c3nc4ccccc4nc3c3c(=O)n(Cc4ccco4)c(C)nc32)cc1,11,22,.,.,.,.
Cc1ccc(CS(=O)(=O)Cc2ccc(C(=O)NCCc3ccccc3)o2)cc1,1,3,-2,-14,-2,-39
CS(=O)(=O)c1ccc2nc(NC(=O)CN3CCN(Cc4ccccc4)CC3)sc2c1,24,8,-3,-5,-4,1
O=c1[nH]c2c(s1)C(c1ccc(O)cc1)C1C3CCC(C3)C1S2 (stereo not drawn),12,-14,4,28,-1,-11
COCCNC(=O)c1cc2c(-c3ccccc3F)nn(C)c2s1,10,21,0,16,0,-14
